Reference: ChEMBL document CHEMBL3351667, “A chemical tuned strategy to develop novel irreversible EGFR-TK inhibitors with improved safety and pharmacokinetic profiles” (J Med Chem, 2014)

What was measured:
NCI-H1975 = assay: Antitumor activity against human NCI-H1975 cells xenografted in nude mouse assessed as reduction in tumor growth at 30 mg/kg/day, ig relative to untreated control; format: functional; conditions: route intragastric
hERG (KCNH2) [1] = target: T1, hERG (KCNH2) (Homo sapiens, UniProt Q12809); assay: Inhibition of human ERG assessed as reduction in channel currents at 10 uM
[2] = Oral bioavailability in BALB/c mouse at 10 mg/kg after 24 hrs by LC/MS/MS method; format: ADME, organism-based; conditions: in vivo
Cytochrome P450 1A2 = target: T2, Cytochrome P450 1A2 (Homo sapiens, UniProt P05177); assay: Inhibition of CYP1A2 in human hepatic microsomes after 20 mins by LC/MS/MS method; format: ADME, Liver
T2 sequence (P05177 whole entry): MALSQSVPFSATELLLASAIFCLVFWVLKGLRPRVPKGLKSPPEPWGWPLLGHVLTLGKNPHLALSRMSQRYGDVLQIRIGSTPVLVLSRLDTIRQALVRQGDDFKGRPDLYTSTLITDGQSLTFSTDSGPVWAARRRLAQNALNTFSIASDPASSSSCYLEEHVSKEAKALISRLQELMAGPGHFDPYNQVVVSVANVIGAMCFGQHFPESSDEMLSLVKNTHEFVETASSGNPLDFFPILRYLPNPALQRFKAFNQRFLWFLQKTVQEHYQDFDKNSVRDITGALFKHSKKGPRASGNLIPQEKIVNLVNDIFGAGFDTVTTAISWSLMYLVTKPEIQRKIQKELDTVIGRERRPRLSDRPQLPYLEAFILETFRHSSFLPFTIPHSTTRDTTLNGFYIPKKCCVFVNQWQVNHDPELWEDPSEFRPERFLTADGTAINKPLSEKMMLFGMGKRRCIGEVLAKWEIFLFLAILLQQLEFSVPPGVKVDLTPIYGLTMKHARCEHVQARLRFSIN

Cytochrome P450 3A4 = Cytochrome P450 3A4 (Homo sapiens, UniProt P08684); assay: Inhibition of CYP3A4 in human hepatic microsomes after 20 mins by LC/MS/MS method; format: ADME, Liver
Cytochrome P450 2C9 = Cytochrome P450 2C9 (Homo sapiens, UniProt P11712); assay: Inhibition of CYP2C9 in human hepatic microsomes after 20 mins by LC/MS/MS method; format: ADME, Liver
[3] = target: Receptor tyrosine-protein kinase erbB-2 (Homo sapiens, UniProt P04626); assay: Inhibition of wild type HER2 (unknown origin) incubated for 5 mins by HTRF assay
[4] = Intrinsic clearance in dog liver microsomes assessed per mg protein at 1 uM in presence of NADPH after 0.5 to 30 mins by LC/MS/MS method; format: ADME, Canis lupus familiaris; conditions: read-out: CLH
[5] = target: Epidermal growth factor receptor (Homo sapiens, UniProt P00533, T790M); format: protein assay
[6] = target: Epidermal growth factor receptor (Homo sapiens, UniProt P00533);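 further: inhibition of wild-type EGFR read out by HTRF, with a 5 min incubation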
Cytochrome P450 2C19 = Cytochrome P450 2C19 (Homo sapiens, UniProt P33261); assay: Inhibition of CYP2C19 in human hepatic microsomes after 20 mins by LC/MS/MS method; format: ADME, Liver
[7] = Cmax in BALB/c mouse at 10 mg/kg, po after 24 hrs by LC/MS/MS method; format: ADME, organism-based; design: dose 10 mg/kg, route oral; conditions: in vivo
Mus musculus [8] = assay: Apparent volume of distribution in BALB/c mouse at 10 mg/kg, po after 24 hrs by LC/MS/MS method; format: ADME, organism-based; design: dose 10 mg/kg, route oral; conditions: in vivo
[9] = Ratio of drug level in lung to plasma in BALB/c mouse at 30 mg/kg, po after 6 hrs by LC/MS/MS method; format: ADME, organism-based; design: dose 30 mg/kg, route oral
Outline: (§1)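 BALB/c mice received a single oral dose of 30 mg/kg. Drug concentrations in lung, brain and plasma were measured at multiple time points over 6 h. Mean tissue levels are expressed as a lung/plasma/brain ratio, with plasma set to 1.0.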

[10] = Intrinsic clearance in mouse liver microsomes assessed per mg protein at 1 uM in presence of NADPH after 0.5 to 30 mins by LC/MS/MS method; format: ADME; conditions: read-out: CLH
[11] = (§2) Apparent clearance in BALB/c mouse at 10 mg/kg, po after 24 hrs by LC/MS/MS method; format: ADME, organism-based; design: dose 10 mg/kg, route oral; conditions: BALB/c, in vivo, read-out: CL(app)
hERG (KCNH2) [12] = target: T1, hERG (KCNH2); assay: Inhibition of human ERG assessed as reduction in channel currents at 1 uM
A-431 = assay: cells; format: functional, cell-based; conditions: Homo sapiens, A-431, 48 h
[13] = Intrinsic clearance in human liver microsomes assessed per mg protein at 1 uM in presence of NADPH after 0.5 to 30 mins by LC/MS/MS method; format: ADME; conditions: read-out: CLH
[14] = Intrinsic clearance in rat liver microsomes assessed per mg protein at 1 uM in presence of NADPH after 0.5 to 30 mins by LC/MS/MS method; format: ADME; conditions: read-out: CLH
[15] = Intrinsic clearance in monkey liver microsomes assessed per mg protein at 1 uM in presence of NADPH after 0.5 to 30 mins by LC/MS/MS method; format: ADME, Macaca mulatta; conditions: rhesus monkey, read-out: CLH
[16] = Ratio of drug level in brain to plasma in BALB/c mouse at 30 mg/kg, po after 6 hrs by LC/MS/MS method; format: ADME, organism-based; design: dose 30 mg/kg, route oral; conditions: read-out: BPR; outline: as §1
Cytochrome P450 2D6 = Cytochrome P450 2D6 (Homo sapiens, UniProt P10635); assay: Inhibition of CYP2D6 in human hepatic microsomes after 20 mins by LC/MS/MS method; format: ADME, Liver
[17] = (§3) AUC (0 to infinity) in BALB/c mouse at 10 mg/kg, po after 24 hrs by LC/MS/MS method; format: ADME, organism-based, Plasma; design: dose 10 mg/kg, route oral, time infinity; conditions: BALB/c, plasma
SW-620 = assay: Growth inhibition of human SW620 cells at 5 uM; format: functional; conditions: read-out: GI
Mus musculus [18] = assay: as §2; format: ADME, organism-based; design: dose 10 mg/kg, route oral; conditions: in vivo, 24 h
Mus musculus [19] = assay: as §3; format: ADME, organism-based, Plasma; design: dose 10 mg/kg, route oral, time infinity; conditions: in vivo, 24 h
[20] = Cmax in BALB/c mouse at 5 mg/kg, po after 24 hrs by LC/MS/MS method; format: ADME, organism-based; design: dose 5 mg/kg, route oral; conditions: in vivo
[21] = AUC (0 to infinity) in BALB/c mouse at 5 mg/kg, po after 24 hrs by LC/MS/MS method; format: ADME, organism-based, Plasma; design: time infinity, dose 5 mg/kg, route oral; conditions: BALB/c, plasma
[22] = Apparent clearance in BALB/c mouse at 5 mg/kg, po after 24 hrs by LC/MS/MS method; format: ADME, organism-based; design: dose 5 mg/kg, route oral; conditions: BALB/c, in vivo, read-out: CL(app)
[23] = Oral bioavailability in BALB/c mouse at 5 mg/kg after 24 hrs by LC/MS/MS method; format: ADME, organism-based; conditions: in vivo
Mus musculus [24] = assay: Apparent volume of distribution in BALB/c mouse at 5 mg/kg, po after 24 hrs by LC/MS/MS method; format: ADME, organism-based; design: dose 5 mg/kg, route oral; conditions: in vivo

T1 sequence (Q12809 whole entry): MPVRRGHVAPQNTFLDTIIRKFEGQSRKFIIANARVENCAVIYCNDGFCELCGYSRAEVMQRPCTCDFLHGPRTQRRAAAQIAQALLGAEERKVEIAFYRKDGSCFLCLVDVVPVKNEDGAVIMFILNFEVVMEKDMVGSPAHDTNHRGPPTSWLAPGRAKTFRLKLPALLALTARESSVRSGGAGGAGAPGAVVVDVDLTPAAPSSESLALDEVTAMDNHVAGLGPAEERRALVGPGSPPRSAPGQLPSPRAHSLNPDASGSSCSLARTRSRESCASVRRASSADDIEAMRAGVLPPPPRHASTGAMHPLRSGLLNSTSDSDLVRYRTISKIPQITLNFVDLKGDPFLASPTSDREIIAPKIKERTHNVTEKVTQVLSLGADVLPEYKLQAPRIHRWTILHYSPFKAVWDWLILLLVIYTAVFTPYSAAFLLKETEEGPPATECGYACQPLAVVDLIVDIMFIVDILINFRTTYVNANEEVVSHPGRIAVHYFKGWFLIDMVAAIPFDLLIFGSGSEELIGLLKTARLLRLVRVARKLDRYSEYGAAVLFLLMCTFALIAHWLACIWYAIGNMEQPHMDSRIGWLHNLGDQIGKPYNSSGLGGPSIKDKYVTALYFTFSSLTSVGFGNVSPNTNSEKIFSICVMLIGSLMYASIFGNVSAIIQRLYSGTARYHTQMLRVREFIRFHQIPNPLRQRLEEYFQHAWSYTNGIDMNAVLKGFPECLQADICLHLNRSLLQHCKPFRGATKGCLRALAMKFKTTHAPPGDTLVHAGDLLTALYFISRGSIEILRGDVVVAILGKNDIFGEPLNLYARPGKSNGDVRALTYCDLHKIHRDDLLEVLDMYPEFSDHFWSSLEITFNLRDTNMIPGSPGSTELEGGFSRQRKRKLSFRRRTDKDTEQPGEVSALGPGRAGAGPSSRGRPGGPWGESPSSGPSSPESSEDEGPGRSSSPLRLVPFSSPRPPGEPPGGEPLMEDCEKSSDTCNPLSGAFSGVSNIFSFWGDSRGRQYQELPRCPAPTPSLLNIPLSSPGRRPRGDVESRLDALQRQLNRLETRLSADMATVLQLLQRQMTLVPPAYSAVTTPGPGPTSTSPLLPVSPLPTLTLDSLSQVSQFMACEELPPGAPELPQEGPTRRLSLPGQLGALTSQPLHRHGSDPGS
Sequence of Cytochrome P450 2C9 (P11712 whole entry): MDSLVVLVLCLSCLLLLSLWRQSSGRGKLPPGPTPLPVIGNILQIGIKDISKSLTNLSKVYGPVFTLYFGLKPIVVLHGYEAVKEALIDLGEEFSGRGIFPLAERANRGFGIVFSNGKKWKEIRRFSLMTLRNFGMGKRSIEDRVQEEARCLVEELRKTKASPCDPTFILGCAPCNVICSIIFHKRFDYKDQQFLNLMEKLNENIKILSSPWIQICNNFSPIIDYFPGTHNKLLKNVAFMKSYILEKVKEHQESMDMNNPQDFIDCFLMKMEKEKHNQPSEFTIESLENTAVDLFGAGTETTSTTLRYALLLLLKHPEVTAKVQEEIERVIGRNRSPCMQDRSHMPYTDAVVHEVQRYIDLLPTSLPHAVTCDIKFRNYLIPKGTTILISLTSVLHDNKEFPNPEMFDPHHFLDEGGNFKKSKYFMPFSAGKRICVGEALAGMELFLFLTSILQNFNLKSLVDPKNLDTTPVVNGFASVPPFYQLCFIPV
Sequence of Cytochrome P450 2C19 (P33261 whole entry): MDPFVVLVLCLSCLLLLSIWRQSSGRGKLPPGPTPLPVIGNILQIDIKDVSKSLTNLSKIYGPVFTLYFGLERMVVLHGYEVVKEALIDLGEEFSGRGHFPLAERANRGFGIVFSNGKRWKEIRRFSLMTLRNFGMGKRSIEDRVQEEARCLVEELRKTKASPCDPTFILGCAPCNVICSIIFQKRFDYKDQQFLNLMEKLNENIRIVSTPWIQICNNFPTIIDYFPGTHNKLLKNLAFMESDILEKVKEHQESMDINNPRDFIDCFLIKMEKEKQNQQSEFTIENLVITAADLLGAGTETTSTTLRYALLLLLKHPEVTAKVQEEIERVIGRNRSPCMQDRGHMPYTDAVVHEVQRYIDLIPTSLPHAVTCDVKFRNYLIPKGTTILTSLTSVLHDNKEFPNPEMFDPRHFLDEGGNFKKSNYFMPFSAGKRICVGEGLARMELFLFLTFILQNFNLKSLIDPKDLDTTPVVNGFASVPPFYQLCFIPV
Sequence of Cytochrome P450 3A4 (P08684 whole entry): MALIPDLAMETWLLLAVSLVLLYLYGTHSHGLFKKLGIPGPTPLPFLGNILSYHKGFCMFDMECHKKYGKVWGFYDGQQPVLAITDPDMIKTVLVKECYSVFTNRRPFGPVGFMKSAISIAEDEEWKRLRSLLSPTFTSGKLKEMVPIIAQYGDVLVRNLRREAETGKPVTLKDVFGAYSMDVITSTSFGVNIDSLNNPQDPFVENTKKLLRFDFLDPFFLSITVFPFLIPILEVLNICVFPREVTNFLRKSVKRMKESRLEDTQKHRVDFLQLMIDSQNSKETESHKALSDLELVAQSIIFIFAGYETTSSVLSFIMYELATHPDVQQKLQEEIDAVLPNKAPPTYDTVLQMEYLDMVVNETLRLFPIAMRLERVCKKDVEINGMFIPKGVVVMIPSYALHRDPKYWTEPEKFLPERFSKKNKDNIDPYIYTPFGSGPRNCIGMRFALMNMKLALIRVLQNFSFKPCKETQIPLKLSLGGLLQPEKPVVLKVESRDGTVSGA
Sequence of Cytochrome P450 2D6 (P10635 whole entry): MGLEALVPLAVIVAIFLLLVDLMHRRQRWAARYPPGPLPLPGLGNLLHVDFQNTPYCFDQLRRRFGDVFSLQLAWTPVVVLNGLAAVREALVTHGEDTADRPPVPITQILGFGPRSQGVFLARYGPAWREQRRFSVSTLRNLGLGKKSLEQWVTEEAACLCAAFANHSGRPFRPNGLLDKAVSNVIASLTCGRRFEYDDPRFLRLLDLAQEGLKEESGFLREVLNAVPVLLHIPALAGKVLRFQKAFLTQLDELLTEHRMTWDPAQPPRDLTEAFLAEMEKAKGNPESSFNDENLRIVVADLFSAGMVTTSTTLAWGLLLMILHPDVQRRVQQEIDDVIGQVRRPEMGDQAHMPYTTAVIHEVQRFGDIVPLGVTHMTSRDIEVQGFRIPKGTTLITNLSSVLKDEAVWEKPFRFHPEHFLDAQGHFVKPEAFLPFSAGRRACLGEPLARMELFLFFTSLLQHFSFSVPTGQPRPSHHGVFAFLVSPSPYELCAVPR
Sequence of Epidermal growth factor receptor (Homo sapiens, UniProt P00533) (P00533 whole entry): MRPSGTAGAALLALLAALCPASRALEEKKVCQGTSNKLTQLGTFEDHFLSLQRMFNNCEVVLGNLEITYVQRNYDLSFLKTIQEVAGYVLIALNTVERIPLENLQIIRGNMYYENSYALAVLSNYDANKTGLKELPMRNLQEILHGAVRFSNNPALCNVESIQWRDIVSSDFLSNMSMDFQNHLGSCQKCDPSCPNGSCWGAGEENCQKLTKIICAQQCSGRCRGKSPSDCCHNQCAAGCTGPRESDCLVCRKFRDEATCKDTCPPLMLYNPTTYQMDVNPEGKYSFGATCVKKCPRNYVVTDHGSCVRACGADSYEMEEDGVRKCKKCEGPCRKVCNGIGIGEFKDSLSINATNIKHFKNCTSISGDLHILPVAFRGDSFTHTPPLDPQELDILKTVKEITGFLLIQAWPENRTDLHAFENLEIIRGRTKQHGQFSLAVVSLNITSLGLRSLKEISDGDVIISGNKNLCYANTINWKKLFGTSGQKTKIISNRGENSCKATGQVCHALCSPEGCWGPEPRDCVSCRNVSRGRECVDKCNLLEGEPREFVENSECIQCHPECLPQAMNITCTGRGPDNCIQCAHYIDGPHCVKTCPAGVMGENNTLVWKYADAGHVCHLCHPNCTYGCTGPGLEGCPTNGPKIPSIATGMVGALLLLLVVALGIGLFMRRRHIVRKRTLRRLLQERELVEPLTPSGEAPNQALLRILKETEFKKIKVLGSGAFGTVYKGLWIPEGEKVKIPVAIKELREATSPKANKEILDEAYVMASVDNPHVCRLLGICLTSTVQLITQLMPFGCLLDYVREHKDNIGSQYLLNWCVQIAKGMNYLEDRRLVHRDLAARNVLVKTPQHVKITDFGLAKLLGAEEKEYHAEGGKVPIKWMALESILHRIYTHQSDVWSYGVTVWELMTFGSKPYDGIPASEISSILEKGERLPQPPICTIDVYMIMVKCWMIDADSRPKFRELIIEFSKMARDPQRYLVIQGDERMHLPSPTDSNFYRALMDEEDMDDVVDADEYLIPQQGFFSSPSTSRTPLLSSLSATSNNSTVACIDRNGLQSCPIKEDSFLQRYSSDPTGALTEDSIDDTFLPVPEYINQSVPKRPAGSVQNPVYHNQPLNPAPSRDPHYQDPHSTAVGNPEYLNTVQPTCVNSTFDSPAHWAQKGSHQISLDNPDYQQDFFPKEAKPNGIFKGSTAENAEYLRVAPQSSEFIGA

CCOc1cc2ncnc(Nc3ccc(OCc4ccccn4)c(Cl)c3)c2cc1NC(=O)/C(F)=C/CN(C)C
T/C (NCI-H1975): 15.6%
inhibition at 10 µM (hERG (KCNH2) [1]): 3.06%
bioavailability [2]: 89.4%
IC50 (Cytochrome P450 1A2): > 10 µM
IC50 (Cytochrome P450 3A4): > 10 µM
IC50 (Cytochrome P450 2C9): > 10 µM
IC50 [3]: 0.00138 µM
microsomal CLint at 1 µM [4]: 95 µL/min/mg
IC50 [5]: 0.00377 µM
IC50 [6]: 0.00018 µM
IC50 (Cytochrome P450 2C19): > 10 µM
Cmax [7]: 2660 nM
Vz (Mus musculus [8]): 3.94 L/kg
Kp at 6 h [9]: 11
microsomal CLint at 1 µM [10]: 47 µL/min/mg
CL/F [11]: 20 mL/min/kg
inhibition at 1 µM (hERG (KCNH2) [12]): 0%
IC50 (A-431): 0.34 µM
microsomal CLint at 1 µM [13]: 27 µL/min/mg
microsomal CLint at 1 µM [14]: 33 µL/min/mg
microsomal CLint at 1 µM [15]: 97 µL/min/mg
Kp at 6 h [16]: 0.29
IC50 (Cytochrome P450 2D6): > 10 µM
AUC(0-inf) [17]: 16.6 µM·h

CN(C)C/C=C/C(=O)Nc1cc2c(Nc3ccc(F)c(Cl)c3)ncnc2cc1O[C@H]1CCOC1 [AFATINIB]
T/C (NCI-H1975): 30.3%
bioavailability [2]: 37.4%
microsomal CLint at 1 µM [4]: 9 µL/min/mg
inhibition of growth at 5 µM (SW-620): 78%
Cmax [7]: 130 nM
Vz (Mus musculus [8]): 36.2 L/kg
microsomal CLint at 1 µM [10]: 6 µL/min/mg
CL(app) (Mus musculus [18]): 270 mL/min/kg
microsomal CLint at 1 µM [13]: 8 µL/min/mg
microsomal CLint at 1 µM [14]: 12 µL/min/mg
microsomal CLint at 1 µM [15]: 24 µL/min/mg
AUC (Mus musculus [19]): 29.4 µM·min

COc1cc2ncnc(Nc3ccc(F)c(Cl)c3)c2cc1NC(=O)/C(F)=C/CN1CCCCC1
T/C (NCI-H1975): 67.4%
inhibition at 10 µM (hERG (KCNH2) [1]): 11.8%
IC50 (Cytochrome P450 1A2): > 10 µM
IC50 (Cytochrome P450 3A4): > 10 µM
IC50 (Cytochrome P450 2C9): > 10 µM
microsomal CLint at 1 µM [4]: 34 µL/min/mg
Cmax [20]: 830 nM
IC50 (Cytochrome P450 2C19): > 10 µM
AUC(0-inf) [21]: 5.1 µM·h
CL/F [22]: 40 mL/min/kg
Kp at 6 h [9]: 20
microsomal CLint at 1 µM [10]: 31 µL/min/mg
inhibition at 1 µM (hERG (KCNH2) [12]): 0.71%
bioavailability [23]: 105%
IC50 (A-431): 0.46 µM
microsomal CLint at 1 µM [13]: 37 µL/min/mg
microsomal CLint at 1 µM [14]: 11 µL/min/mg
microsomal CLint at 1 µM [15]: 102 µL/min/mg
Kp at 6 h [16]: 2.31
IC50 (Cytochrome P450 2D6): > 10 µM
Vz (Mus musculus [24]): 7.14 L/kg
